C8 TRAIL sens – viability loss with TRAIL in NB7+C8 cells, primary screen, TRAIL sensitizer project, cell-based, ATPlite luminescence; AID 624354, 2012; actives 1% (n = 360,000); inhibition (viability loss, TRAIL sensitization), % at 10 µM;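 active = compounds causing at least 50% loss of cell viability in the single-dose screen, relative to plate controls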
APP 5'UTR act – activators of APP 5'UTR luciferase reporter, primary screen, SH-SY5Y cells; actives 1% (n = 190,000); activation, % at 2 µM; SH-SY5Y APP 5'UTR luciferase reporter, luminescence; zero percent = DMSO vehicle wells; AID 1276, 2008;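 active = activation above a set limit, based on mean plus 3 SD of controls, cut at about 140% in these data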
PPC-1+TRAIL kill – compounds killing PPC-1 cancer cells with TRAIL present, primary screen, TRAIL potentiator project, ATPLite luminescence, uHTS. PPC-1 cells + TRAIL, ATPLite viability luminescence. cell killing (% activity), % at 4 µM or 5 µM. actives 0.41% (n = 220,000);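 active = cell killing above 50% in the first pass at 4 µM, then a duplicate retest at 5 µM averaging 50% or more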;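 note: plate controls were cells with TRAIL plus DMSO for no effect and medium-only wells lacking cells for full effect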
FLuc stim CS – FLuc activators, initial screening, artefact control for FLuc-dependent activation tests, biochemical, ATPlite luminescence; activation factor at 10 µM; ATPlite luciferase biochemical, 10 min; 0 = ATP-free wells, 1 = DMSO control; Luciferin 4-monooxygenase (Photinus pyralis), P08659; AID 1027, 2008; 200,000 tested, under 10 active;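 active = luciferase activation factor, scaled between plate controls, of at least 2 with compound at 10 µM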
Target sequence (P08659 whole entry, looked up): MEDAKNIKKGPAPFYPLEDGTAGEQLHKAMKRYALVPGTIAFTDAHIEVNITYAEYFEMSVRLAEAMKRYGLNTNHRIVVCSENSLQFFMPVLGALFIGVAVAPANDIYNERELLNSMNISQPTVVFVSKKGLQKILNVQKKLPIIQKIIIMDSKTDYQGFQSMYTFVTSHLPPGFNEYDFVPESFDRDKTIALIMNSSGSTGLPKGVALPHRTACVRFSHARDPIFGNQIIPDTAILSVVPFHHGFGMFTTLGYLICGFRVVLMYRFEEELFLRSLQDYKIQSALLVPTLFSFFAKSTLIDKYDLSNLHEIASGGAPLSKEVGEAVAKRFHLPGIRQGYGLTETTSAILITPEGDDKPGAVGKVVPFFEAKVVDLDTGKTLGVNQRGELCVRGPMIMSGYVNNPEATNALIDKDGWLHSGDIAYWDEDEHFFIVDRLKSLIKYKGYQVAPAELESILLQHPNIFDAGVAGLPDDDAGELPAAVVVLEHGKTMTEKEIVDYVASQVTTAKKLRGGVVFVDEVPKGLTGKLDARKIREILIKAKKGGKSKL
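Assay system – cell-free luciferase reagent · Medium – PBS-based ATP solution · Dosing – test compounds dosed from 2 mM stocks in 100% DMSO · Timing – 10 min, room temperature · Technique – light output (luminescence) · Measure – luminescence gain marking luciferase activators · Controls – No-ATP low control, compound-free enzyme-plus-ATP high control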
NF-kB neuron act – activators of NF-kB expression in neurons, primary screen, cell-based, HTS; human neuronal cells, NF-kB reporter expression; stronger effect = higher value; fold change at 12.5 µM; actives 1.6% (n = 190,000); AID 1239, 2008; in the data active = fold change above about 3.3
FLuc inhib CS – firefly luciferase enzyme inhibitors, primary screen, artefact control for luciferase-based inhibitor screens, biochemical, luminescence, ATPLite. inhibition, % at 10 µM. Luciferin 4-monooxygenase (Photinus pyralis), P08659. 10 min. actives 1.5% (n = 200,000);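 active = inhibition above about 50% when tested at 10 µM, limit read from the data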
Starred values were filed as active, the others as inactive; x = no result shown. Only some compounds are listed: those with a hit (about 2.2% of all), similar ones and a draw of the others.

SMILES | C8 TRAIL sens | APP 5'UTR act | PPC-1+TRAIL kill | FLuc stim CS | NF-kB neuron act | FLuc inhib CS
Cn1c(NCc2ccc(Cl)cc2)nc2ccccc21 | 31 | 70 | 23 | 0.5 | 0.79 | 51*
CCCS(=O)(=O)NC(=O)C1(C)CCN(C(=O)c2ccc(C#N)cc2)C1 (centres undefined) | -6 | x | x | x | x | x
O=C(Nc1nc2ccc(F)cc2s1)C1CCCO1 (centres undefined) | 4 | 106 | 13 | 0.9 | 3.9* | 13
CCC(C)c1ccc(NC(=O)Nc2cccnc2)cc1 (centres undefined) | 49* | x | x | x | x | x
COc1cccc(-c2cc(C(=O)N3CCCCC3C)no2)c1 (centres undefined) | 2 | 133 | 29 | 0.7 | 3.6* | 28
CCC1CCC(NC(=O)Nc2cccc(OC)c2)CC1 (centres undefined) | 23 | 158* | 20 | 0.7 | 4.5* | 33
C=CCOC(=O)c1sc(NC(=O)c2ccco2)nc1C | 50* | 37 | 48 | 0.4 | 2.2 | 58*
CCCCCCOc1ccc(C(=O)O)cc1 | 1 | x | 7 | x | x | x
CSc1ccccc1-c1nnc(-c2ccccc2)o1 | 39 | 140* | 10 | 0.4 | 5.5* | 64*
COc1ccc(CN2C(=O)c3ccccc3C2c2nnnn2-c2ccc3c(c2)OCCO3)cc1OC (centres undefined) | -9 | x | x | x | x | x
Cc1cccc(C)c1NC(=O)C(c1ccnc2ccccc12)N1CCN(CCN(C)C)CC1 (centres undefined) | -7 | x | x | x | x | x
CSc1ccccc1-c1nnc(-c2ccc(C)cc2)o1 | 62* | 80 | 47 | 0.3 | 5* | 71*
Clc1ccc2nc(CSCc3ccccc3)cn2c1 | 10 | 139* | 22 | 0.8 | 1.2 | 20
CN(C)c1cccc(/C=C(\C#N)c2ccccc2)c1 | 50* | x | 6 | x | x | x
COc1ccc(C(=O)Nc2ccc3[nH]ncc3c2)cc1 | 75* | x | x | x | x | x
CC1(C(=O)NS(=O)(=O)c2ccc(C#N)cc2)CCN1C(=O)C1(c2ccccc2)CCCC1 (centres undefined) | -14 | x | x | x | x | x
O=C(Nc1nc(-c2nc3ccccc3s2)cs1)C1CC1 | 52* | 238* | 28 | 0.5 | 5.7* | 54*
O=c1cc(O)c(-c2ccccc2Cl)c(Cl)[nH]1 | 3 | -2 | -1 | 1.1 | 0.96 | -8
COc1ccc2oc(C(=O)Nc3nc(C)cs3)c(C)c2c1 | 60* | x | x | x | x | x
Cc1ccc(S(=O)(=O)N2CCCCC2)cc1NC(=O)Cn1ncc(Cl)c(Cl)c1=O | 96* | x | x | x | x | x
CNc1ccc2ncc(-c3cccc(C(=O)N(C)C)c3)n2n1 | -25 | x | x | x | x | x
Clc1ccc(-n2cnnn2)cc1 | -12 | -8 | 9 | 1 | 0.9 | -4
CCSc1ccccc1C(=O)Nc1cc(C)on1 | 6 | -4 | -12 | 1.1 | 1.4 | -5
c1ccc(-c2nc(-c3ccncc3)no2)cc1 | -2 | 103 | -11 | 0.7 | 2.2 | 27
CCCn1c(C)cc(C(=O)Cn2nnc3ccccc3c2=O)c1C | 31 | 159* | 32 | 0.4 | 4.7* | 57*
SMILES | C8 TRAIL sens | APP 5'UTR act | PPC-1+TRAIL kill | FLuc stim CS | NF-kB neuron act | FLuc inhib CS
COc1ccc(/C=N/c2c(-c3ccc(OC)cc3)nc3n2CCS3)cc1 | 18 | -16 | -7 | 0.4 | 1.4 | 59*
O=C(Nc1ccc(F)cc1)C(c1ccccc1OC(F)(F)F)N1CCN(c2cccc(C(F)(F)F)n2)CC1 (centres undefined) | 9 | x | x | x | x | x
Nc1c(-c2cccc(Cl)c2)cnn1-c1ccccc1 | 10 | x | x | x | x | x
Oc1ccc(N2CCN(C(=S)NCCc3ccccc3)CC2)cc1 | 7 | -1 | 28 | 1.1 | 4.7* | -5
CCCCCCCCCCCCCCCC[N+](C)(C)Cc1ccc(F)cc1 | 54* | x | x | x | x | x
COc1ccc2nc(/N=C\N(C)C)sc2c1 | -11 | 12 | 12 | 0.8 | 1.6 | 16
C(=N\Nc1ccccc1)/c1ccc(N2CCOCC2)cc1 | -10 | 106 | 19 | 0.8 | 1.4 | 20
CCc1nnc(NC(=O)CSc2nc3c(cc2C#N)CCCC3)s1 | 58* | 199* | -35 | 1 | 2.4 | -2
O=C(NOCc1ccccc1)c1ccc(Cl)cc1Cl | 58* | x | x | x | x | x

Bioassay records as filed in PubChem BioAssay.
